Results as given in ChEMBL document CHEMBL3580630, “Design and Synthesis of a Screening Library Using the Natural Product Scaffold 3-Chloro-4-hydroxyphenylacetic Acid” (2015).
Active and inactive are the calls of the source. No cut-off for these calls is given here.

Assays:
Plasmodium falciparum = experiment: Antiparasitic activity against asexual intraerythrocytic stage of Plasmodium falciparum 3D7 assessed as inhibition of parasite replication at 10 uM after 72 hrs by DAPI staining-based microscopic analysis relative to control; type: functional; conditions: 3D7, 72 h
[1] = system: Trypanosoma brucei brucei; experiment: Antiparasitic activity against bloodstream form of Trypanosoma brucei brucei 427 assessed as inhibition of parasite replication at 10 uM after 72 hrs by resazurin assay relative to control; type: functional; conditions: Trypanosoma brucei, 427, 72 h
LNCaP [2] = experiment: Cytotoxicity against human LNCAP cells assessed as inhibition of cell proliferation at 10 uM after 72 hrs by Alamar blue assay relative to control; type: functional
LNCaP [3] = experiment: Antilipogenic activity in human LNCAP cells assessed as reduction of cellular phospholipid level at 10 uM after 48 hrs by nile red staining-based fluorescence microscopic analysis relative to control; type: functional, cell-based
Outline: (§1)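 Cells were grown 72 h in phenol-red-free RPMI-1640 with 5% CSS, then exposed 48 h to 10 µM compound in 0.3% DMSO. Controls were DMSO alone (negative) and TOFA (positive). Cells were fixed in 4% paraformaldehyde for 20 min on ice, then stained 20 min at room temperature in the dark with 1.0 µg/mL DAPI and 0.25 µg/mL Nile Red in PBS. Imaging was at 10×. Neutral lipids were read in the Cy3 channel and phospholipids in Cy5, as mean fluorescence intensity per cell (~1500 cells/treatment). Statistics used one-way ANOVA with Dunnett's test.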

PC-3 [4] = experiment: Antilipogenic activity in human PC3 cells assessed as reduction of cellular neutral lipid level at 10 uM after 48 hrs by nile red staining-based fluorescence microscopic analysis relative to control; type: functional, cell-based; outline: as §1
PC-3 [5] = experiment: Antilipogenic activity in human PC3 cells assessed as reduction of cellular phospholipid level at 10 uM after 48 hrs by nile red staining-based fluorescence microscopic analysis relative to control; type: functional, cell-based; outline: as §1
LNCaP [6] = experiment: Antilipogenic activity in human LNCAP cells assessed as reduction of cellular neutral lipid level at 10 uM after 48 hrs by nile red staining-based fluorescence microscopic analysis relative to control; type: functional, cell-based; outline: as §1

Q: How did the inhibition at 10 µM (Plasmodium falciparum) turn out when `O=C(Cc1ccc(O)c(Cl)c1)NCc1ccccc1` was run?
A: > 50%

Q: What about the inhibition at 10 µM [1] of the same compound?
A: > 50%

Q: What about the inhibition at 10 µM (LNCaP [2]) of the same compound?
A: > 50%

Q: Which inhibition at 10 µM (Plasmodium falciparum) does the source give for `CCN(CC)CCCNC(=O)Cc1ccc(O)c(Cl)c1` here?
A: > 50%

Q: And the inhibition at 10 µM [1]?
A: > 50%

Q: And the inhibition at 10 µM (LNCaP [2])?
A: > 50%

Q: What does the source list for `CCN(CC)CCNC(=O)Cc1ccc(O)c(Cl)c1`?
A: inhibition at 10 µM (Plasmodium falciparum): > 50%; inhibition at 10 µM [1]: > 50%; inhibition at 10 µM (LNCaP [2]): > 50%

Q: What does the source list for `CCCCCCCCCCCCCCOc1ccc(C(=O)O)o1`?
A: Activity (LNCaP [3]): inactive; Activity (PC-3 [4]): Active; Activity (PC-3 [5]): inactive; Activity (LNCaP [6]): Active

Q: Which inhibition at 10 µM (Plasmodium falciparum) does the source give for `CN(C)CCCNC(=O)Cc1ccc(O)c(Cl)c1` here?
A: > 50%

Q: What about the inhibition at 10 µM [1] of the same compound?
A: > 50%

Q: And the inhibition at 10 µM (LNCaP [2])?
A: > 50%

Q: What does the source list for `O=C(Cc1ccc(O)c(Cl)c1)NCc1ccc(Br)cc1`?
A: inhibition at 10 µM (Plasmodium falciparum): > 50%; inhibition at 10 µM [1]: > 50%; inhibition at 10 µM (LNCaP [2]): > 50%

Q: Which inhibition at 10 µM (Plasmodium falciparum) does the source give for `O=C(Cc1ccc(O)c(Cl)c1)NCCc1ccc(Br)cc1` here?
A: > 50%

Q: What about the inhibition at 10 µM [1] of the same compound?
A: > 50%

Q: What about the inhibition at 10 µM (LNCaP [2]) of the same compound?
A: > 50%

Q: What does the source list for `O=C(Cc1ccc(O)c(Cl)c1)NCCc1cccc(F)c1`?
A: inhibition at 10 µM (Plasmodium falciparum): > 50%; inhibition at 10 µM [1]: > 50%; inhibition at 10 µM (LNCaP [2]): > 50%

Q: How did the inhibition at 10 µM (Plasmodium falciparum) turn out when `O=C(Cc1ccc(O)c(Cl)c1)NCCc1ccccn1` was run?
A: > 50%

Q: What about the inhibition at 10 µM [1] of the same compound?
A: > 50%

Q: What about the inhibition at 10 µM (LNCaP [2]) of the same compound?
A: > 50%

Q: Which inhibition at 10 µM (Plasmodium falciparum) does the source give for `O=C(Cc1ccc(O)c(Cl)c1)NCCN1CCNCC1` here?
A: > 50%

Q: What about the inhibition at 10 µM [1] of the same compound?
A: > 50%

Q: What about the inhibition at 10 µM (LNCaP [2]) of the same compound?
A: > 50%

Q: Which inhibition at 10 µM (Plasmodium falciparum) does the source give for `O=C(Cc1ccc(O)c(Cl)c1)NCCc1ccccc1` here?
A: > 50%

Q: What about the inhibition at 10 µM [1] of the same compound?
A: > 50%

Q: And the inhibition at 10 µM (LNCaP [2])?
A: > 50%

Q: Which results are given for `CN(C)CCNC(=O)Cc1ccc(O)c(Cl)c1`?
A: inhibition at 10 µM (Plasmodium falciparum): > 50%; inhibition at 10 µM [1]: > 50%; inhibition at 10 µM (LNCaP [2]): > 50%

Q: What does the source list for `O=C(Cc1ccc(O)c(Cl)c1)NCCN1CCOCC1`?
A: inhibition at 10 µM (Plasmodium falciparum): > 50%; inhibition at 10 µM [1]: > 50%; inhibition at 10 µM (LNCaP [2]): > 50%

Q: With `CC(C)CCNC(=O)Cc1ccc(O)c(Cl)c1` as the compound, how does the inhibition at 10 µM (Plasmodium falciparum) read?
A: > 50%

Q: What about the inhibition at 10 µM [1] of the same compound?
A: > 50%

Q: And the inhibition at 10 µM (LNCaP [2])?
A: > 50%

Q: Which results are given for `O=C(Cc1ccc(O)c(Cl)c1)NCc1cccc(F)c1`?
A: inhibition at 10 µM (Plasmodium falciparum): > 50%; Activity (LNCaP [3]): Active; Activity (PC-3 [4]): Active; Activity (PC-3 [5]): Active; Activity (LNCaP [6]): Active; inhibition at 10 µM [1]: > 50%; inhibition at 10 µM (LNCaP [2]): > 50%

Q: For `O=C(Cc1ccc(O)c(Cl)c1)NCc1ccccc1F`, which inhibition at 10 µM (Plasmodium falciparum) is on record?
A: > 50%

Q: And the Activity (LNCaP [3])?
A: Active

Q: What about the Activity (PC-3 [4]) of the same compound?
A: Active

Q: What about the Activity (PC-3 [5]) of the same compound?
A: Active

Q: And the Activity (LNCaP [6])?
A: Active

Q: What about the inhibition at 10 µM [1] of the same compound?
A: > 50%

Q: What about the inhibition at 10 µM (LNCaP [2]) of the same compound?
A: > 50%

Q: Which inhibition at 10 µM (Plasmodium falciparum) does the source give for `O=C(Cc1ccc(O)c(Cl)c1)NCc1ccc(F)cc1` here?
A: > 50%

Q: And the Activity (LNCaP [3])?
A: Active

Q: What about the Activity (PC-3 [4]) of the same compound?
A: Active

Q: What about the Activity (PC-3 [5]) of the same compound?
A: Active

Q: What about the Activity (LNCaP [6]) of the same compound?
A: Active

Q: And the inhibition at 10 µM [1]?
A: > 50%

Q: And the inhibition at 10 µM (LNCaP [2])?
A: > 50%

Q: How did the inhibition at 10 µM (Plasmodium falciparum) turn out when `O=C(Cc1ccc(O)c(Cl)c1)NCCc1ccc(Cl)cc1` was run?
A: > 50%

Q: And the inhibition at 10 µM [1]?
A: > 50%

Q: What about the inhibition at 10 µM (LNCaP [2]) of the same compound?
A: > 50%

Q: With `O=C(O)Cc1ccc(O)c(Cl)c1` as the compound, how does the inhibition at 10 µM (Plasmodium falciparum) read?
A: > 50%

Q: What about the inhibition at 10 µM [1] of the same compound?
A: > 50%

Q: And the inhibition at 10 µM (LNCaP [2])?
A: > 50%

Q: Which results are given for `O=C(Cc1ccc(O)c(Cl)c1)NCCc1ccccc1F`?
A: inhibition at 10 µM (Plasmodium falciparum): > 50%; inhibition at 10 µM [1]: > 50%; inhibition at 10 µM (LNCaP [2]): > 50%

Q: How did the inhibition at 10 µM (Plasmodium falciparum) turn out when `O=C(Cc1ccc(O)c(Cl)c1)NCCc1ccc(F)cc1` was run?
A: > 50%

Q: What about the inhibition at 10 µM [1] of the same compound?
A: > 50%

Q: And the inhibition at 10 µM (LNCaP [2])?
A: > 50%

Q: What does the source list for `COC(=O)Cc1ccc(O)c(Cl)c1`?
A: inhibition at 10 µM (Plasmodium falciparum): > 50%; inhibition at 10 µM [1]: > 50%; inhibition at 10 µM (LNCaP [2]): > 50%

Q: `O=C(Cc1ccc(O)c(Cl)c1)NCc1ccc(Cl)cc1` was tested. Which inhibition at 10 µM (Plasmodium falciparum) did it give?
A: > 50%

Q: And the inhibition at 10 µM [1]?
A: > 50%

Q: And the inhibition at 10 µM (LNCaP [2])?
A: > 50%
